Laboratory results as given in ChEMBL document CHEMBL3875225, “Design, synthesis and biological evaluation of 7-(aryl)-2,3-dihydro-[1,4]dioxino[2,3-g]quinoline derivatives as potential Hsp90 inhibitors and anticancer agents” (Bioorg Med Chem, 2017).
pIC50: −log10 of the molar value. Calls of active or inactive are those of the source. No cut-off for these calls is given here.

Legend:
[1] = Antiproliferative activity against human DU145 cells after 48 hrs by MTT assay; type: functional, cell-based, DU-145; conditions: for pIC50: Homo sapiens, DU-145, 48 h
Procedure, shortened: (§1)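 5000 cells seeded per well in RPMI complete medium; next day medium replaced with medium containing a range of compound concentrations, with a no-drug control and 17-AAG as reference. After 48 h at 37 °C, 5% CO2, MTT (4 mg/mL solution) added for 3 h. Formazan dissolved in DMSO, absorbance read at 540 nm. Triplicate determinations; mean SD from dose-response curves of three independent experiments.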

[2] = Antiproliferative activity against human A549 cells after 48 hrs by MTT assay; type: functional, cell-based; conditions: for pIC50: Homo sapiens, A549, 48 h; procedure, shortened: as §1
[3] = Antiproliferative activity against human MCF7 cells after 48 hrs by MTT assay; type: functional, cell-based; conditions: for pIC50: Homo sapiens, MCF7, 48 h; procedure, shortened: as §1
[4] = Effect on beta-tubulin protein expression in human MCF7 cells at 50 uM after 24 hrs by Western blot method; type: cell-based; conditions: mcf7, 24 h
Procedure, shortened: (§2)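 MCF-7 cells seeded at 10⁶ per 25 cm² flask and treated 24 h with 50 µM compound; DMSO vehicle control, 0.5 μM 17-AAG reference. Lysis in Tris-HCl pH 7.4 buffer with protease/phosphatase inhibitors. 50 µg protein resolved on 10% SDS-PAGE, transferred to PVDF, blocked 2 h in 5% skim milk/TBST at 4 °C. Probed 2 h with rabbit anti-Her-2 and anti-Hsp-70 (1:3000); β-tubulin also blotted.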

[5] = molecular target: T1, Heat shock protein HSP90 (Homo sapiens) (UniProt P07900+P08238); test: Inhibition of HSP90 in human MCF7 cells assessed as induction of HSP70 protein expression at 50 uM after 24 hrs by Western blot method relative to control; type: cell-based; procedure, shortened: as §2
[6] = molecular target: T1, Heat shock protein HSP90 (Homo sapiens); test: Inhibition of HSP90 in human MCF7 cells assessed as decrease in Her2 protein expression at 50 uM after 24 hrs by Western blot method relative to control; type: cell-based; procedure, shortened: as §2

SMILES | pIC50 [1] | pIC50 [2] | pIC50 [3] | Activity [4] | inhibition [5] | inhibition [6] | Activity [1] | Activity [2] | Activity [3]
C=CCNC1=C2C[C@@H](C)C[C@H](OC)[C@H](O)[C@@H](C)/C=C(\C)[C@H](OC(N)=O)[C@@H](OC)/C=C\C=C(/C)C(=O)NC(=CC1=O)C2=O [TANESPIMYCIN] | 6.55 | 6.54 | 6.72 |  |  |  |  |  | 
O=C(O)c1cc(-c2ccc(O)cc2)nc2cc3c(cc12)OCCO3 | < 4.00 | < 4.00 | < 4.00 |  |  |  |  |  | 
OCc1cc(-c2ccccc2)nc2cc3c(cc12)OCCO3 | 4.06 | < 4.00 | 4.64 | Non-Toxic | Active | > 50% |  |  | 
COc1ccc(-c2cc(C(=O)O)c3cc4c(cc3n2)OCCO4)cc1O | < 4.00 | < 4.00 | < 4.00 |  |  |  |  |  | 
COc1ccc(-c2cc(CO)c3cc4c(cc3n2)OCCO4)cc1 | 4.67 | < 4.00 | 4.62 | Non-Toxic | Active | > 50% |  |  | 
COc1cc(-c2cc(CO)c3cc4c(cc3n2)OCCO4)ccc1O | 4.06 | 4.06 | 4.59 | Non-Toxic | Active | > 50% |  |  | 
CC(=O)Nc1ccc(-c2cc(C(=O)O)c3cc4c(cc3n2)OCCO4)cc1 | < 4.00 | < 4.00 | < 4.00 |  |  |  |  |  | 
COc1cc(/C=N/c2ccc3c(c2)OCCO3)cc(OC)c1OC |  |  |  |  |  |  | >100 µM | >100 µM | >100 µM
COc1cc(/C=N/c2ccc3c(c2)OCCO3)ccc1O |  |  |  |  |  |  | >100 µM | >100 µM | >100 µM
Oc1ccc(/C=N/c2ccc3c(c2)OCCO3)cc1 |  |  |  |  |  |  | >100 µM | >100 µM | >100 µM
COc1ccc(-c2cc(CO)c3cc4c(cc3n2)OCCO4)cc1O | 4.05 | 4.03 | 4.40 | Non-Toxic | Active | > 50% |  |  | 
COc1cc(-c2cc(C(=O)O)c3cc4c(cc3n2)OCCO4)cc(OC)c1OC | < 4.00 | < 4.00 | < 4.00 |  |  |  |  |  | 
COc1ccc(-c2cc(C(=O)O)c3cc4c(cc3n2)OCCO4)cc1 | < 4.00 | < 4.00 | < 4.00 |  |  |  |  |  | 
Cc1ccc(-c2cc(C(=O)O)c3cc4c(cc3n2)OCCO4)cc1 | < 4.00 | < 4.00 | < 4.00 |  |  |  |  |  | 
COc1ccc(-c2cc(C(=O)O)c3cc4c(cc3n2)OCCO4)cc1OC | < 4.00 | < 4.00 | < 4.00 |  |  |  |  |  | 
O=C(O)c1cc(-c2ccccc2)nc2cc3c(cc12)OCCO3 | < 4.00 | < 4.00 | < 4.00 |  |  |  |  |  | 
COc1cc(-c2cc(C(=O)O)c3cc4c(cc3n2)OCCO4)ccc1O | < 4.00 | < 4.00 | < 4.00 |  |  |  |  |  | 
O=C(O)c1cc(-c2cccc(O)c2)nc2cc3c(cc12)OCCO3 | < 4.00 | < 4.00 | < 4.00 |  |  |  |  |  | 
COc1ccc(-c2cc(CO)c3cc4c(cc3n2)OCCO4)cc1OC | 4.94 | 4.09 | 5.17 | Non-Toxic | Active | > 50% |  |  | 
COc1ccc(/C=N/c2ccc3c(c2)OCCO3)cc1OC |  |  |  |  |  |  | >100 µM | >100 µM | >100 µM
COc1cc(-c2cc(CO)c3cc4c(cc3n2)OCCO4)cc(OC)c1OC | 4.19 | 4.33 | 5.34 | Non-Toxic | Active | > 50% |  |  | 
